pIC50: −log10 of the molar value.
Legend:
Nitric oxide synthase 1 [1] = target: T1, Nitric oxide synthase 1 (Homo sapiens, UniProt P29475); assay: Inhibition of recombinant nNOS (unknown origin) assessed as conversion of L-[3H]-arginine to L-[3H]-citrulline at 1 mM after 30 mins
Method in brief: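 Recombinant nNOS (21.05 nmol/min/mg) in 25 mM Tris-HCl pH 7.6 with DTT, H4-biopterin, FAD, inosine, BSA, CaCl2, L-arginine and 50 nM L-[3H]-arginine. Compound at 1 mM; 37 °C, 30 min. Stopped with cold HEPES/EGTA/L-citrulline pH 5.5, Dowex-50W (Na+) separation, [3H]-citrulline by scintillation. NADPH-omitted blank subtracted. Mean of three experiments in triplicate.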

[2] = target: Nitric oxide synthase, inducible (Homo sapiens) (UniProt P35228); assay: Inhibition of recombinant iNOS (unknown origin) assessed as conversion of L-[3H]-arginine to L-[3H]-citrulline at 1 mM after 30 mins
Method in brief: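 Recombinant iNOS was tested with each compound at 1 mM. Activity is expressed relative to control and reported as % inhibition. Each value is the mean of three experiments, each run in triplicate.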

Nitric oxide synthase 1 [3] = target: T1, Nitric oxide synthase 1; assay: Inhibition of recombinant nNOS (unknown origin) assessed as conversion of L-[3H]-arginine to L-[3H]-citrulline after 30 mins
Method in brief: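 Bredt–Snyder radiometric citrulline assay using recombinant nNOS in 25 mM Tris-HCl pH 7.6 with DTT, H4-biopterin, FAD, inosine, BSA, 0.1 mM CaCl2, L-arginine and 50 nM L-[3H]-arginine. Incubated at 37 °C for 30 min, then Dowex-50W separation and scintillation counting. Blank without NADPH subtracted. IC50 given in mM.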

T1 sequence (P29475 whole entry): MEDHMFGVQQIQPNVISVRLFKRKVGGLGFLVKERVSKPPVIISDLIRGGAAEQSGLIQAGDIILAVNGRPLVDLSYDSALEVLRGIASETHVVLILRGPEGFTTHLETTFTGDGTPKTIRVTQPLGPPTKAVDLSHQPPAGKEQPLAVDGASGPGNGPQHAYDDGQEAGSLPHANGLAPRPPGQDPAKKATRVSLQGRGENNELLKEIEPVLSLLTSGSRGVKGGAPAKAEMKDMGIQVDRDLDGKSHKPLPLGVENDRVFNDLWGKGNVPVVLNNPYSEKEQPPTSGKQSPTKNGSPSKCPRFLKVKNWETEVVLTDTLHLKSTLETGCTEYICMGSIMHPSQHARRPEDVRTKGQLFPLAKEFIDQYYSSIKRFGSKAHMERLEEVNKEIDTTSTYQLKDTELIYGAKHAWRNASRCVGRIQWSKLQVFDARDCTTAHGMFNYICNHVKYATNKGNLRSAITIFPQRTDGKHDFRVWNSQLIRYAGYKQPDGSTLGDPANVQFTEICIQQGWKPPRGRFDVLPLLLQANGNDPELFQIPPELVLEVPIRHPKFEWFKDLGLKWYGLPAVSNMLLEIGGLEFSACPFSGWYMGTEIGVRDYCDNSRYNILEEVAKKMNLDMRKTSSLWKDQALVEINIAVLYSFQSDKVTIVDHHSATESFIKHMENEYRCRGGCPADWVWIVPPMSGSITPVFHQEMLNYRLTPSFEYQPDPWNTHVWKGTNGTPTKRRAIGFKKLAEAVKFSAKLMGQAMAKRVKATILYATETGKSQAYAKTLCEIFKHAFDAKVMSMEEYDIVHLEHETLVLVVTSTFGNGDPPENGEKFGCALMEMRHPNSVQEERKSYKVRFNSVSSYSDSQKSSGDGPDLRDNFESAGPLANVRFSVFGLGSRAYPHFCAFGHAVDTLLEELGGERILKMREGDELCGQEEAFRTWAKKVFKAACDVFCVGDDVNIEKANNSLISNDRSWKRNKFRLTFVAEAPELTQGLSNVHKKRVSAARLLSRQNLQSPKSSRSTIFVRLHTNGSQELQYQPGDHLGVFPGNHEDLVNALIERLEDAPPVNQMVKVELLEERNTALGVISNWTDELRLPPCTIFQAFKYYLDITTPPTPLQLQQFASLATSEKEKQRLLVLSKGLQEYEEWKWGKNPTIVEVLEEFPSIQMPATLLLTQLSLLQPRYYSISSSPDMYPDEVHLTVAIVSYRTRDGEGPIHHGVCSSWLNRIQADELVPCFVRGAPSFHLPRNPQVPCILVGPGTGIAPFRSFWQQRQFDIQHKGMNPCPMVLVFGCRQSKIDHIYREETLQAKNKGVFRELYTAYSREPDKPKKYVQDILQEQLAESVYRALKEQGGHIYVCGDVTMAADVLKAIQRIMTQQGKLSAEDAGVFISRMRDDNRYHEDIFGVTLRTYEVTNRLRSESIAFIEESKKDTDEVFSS
Sequence of Nitric oxide synthase, inducible (Homo sapiens) (P35228 whole entry): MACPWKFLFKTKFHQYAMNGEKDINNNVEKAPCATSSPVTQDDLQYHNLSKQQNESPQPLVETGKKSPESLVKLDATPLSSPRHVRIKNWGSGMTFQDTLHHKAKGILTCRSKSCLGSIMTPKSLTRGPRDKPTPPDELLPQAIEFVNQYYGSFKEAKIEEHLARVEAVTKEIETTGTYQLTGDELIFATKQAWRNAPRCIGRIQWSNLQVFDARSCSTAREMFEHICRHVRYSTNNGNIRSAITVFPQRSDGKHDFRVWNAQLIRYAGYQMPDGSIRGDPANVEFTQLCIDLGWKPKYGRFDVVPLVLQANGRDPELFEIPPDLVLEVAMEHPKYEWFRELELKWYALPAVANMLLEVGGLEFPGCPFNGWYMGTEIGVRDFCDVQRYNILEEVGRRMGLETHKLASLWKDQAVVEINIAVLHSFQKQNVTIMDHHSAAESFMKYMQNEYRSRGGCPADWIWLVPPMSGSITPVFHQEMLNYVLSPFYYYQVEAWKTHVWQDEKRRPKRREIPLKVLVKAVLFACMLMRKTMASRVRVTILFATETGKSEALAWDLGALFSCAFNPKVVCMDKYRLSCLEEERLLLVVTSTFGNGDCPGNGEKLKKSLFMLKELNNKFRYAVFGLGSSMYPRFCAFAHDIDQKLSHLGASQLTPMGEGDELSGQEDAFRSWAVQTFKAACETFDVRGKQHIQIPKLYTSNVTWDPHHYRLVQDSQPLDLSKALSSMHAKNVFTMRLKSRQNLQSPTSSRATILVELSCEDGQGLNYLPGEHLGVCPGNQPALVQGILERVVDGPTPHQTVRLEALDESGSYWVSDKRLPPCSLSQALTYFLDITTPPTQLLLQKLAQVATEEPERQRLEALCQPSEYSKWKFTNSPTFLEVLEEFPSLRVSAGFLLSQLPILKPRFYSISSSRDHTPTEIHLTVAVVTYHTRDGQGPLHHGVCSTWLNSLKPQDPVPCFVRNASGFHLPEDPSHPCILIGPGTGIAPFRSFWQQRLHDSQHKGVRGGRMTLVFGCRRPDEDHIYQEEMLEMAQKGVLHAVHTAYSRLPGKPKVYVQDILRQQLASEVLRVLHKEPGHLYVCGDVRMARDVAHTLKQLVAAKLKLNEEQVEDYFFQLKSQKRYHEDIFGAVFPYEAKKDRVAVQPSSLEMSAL

Row | inhibition (Nitric oxide synthase 1 [1]) [%] | inhibition [2] [%] | pIC50 (Nitric oxide synthase 1 [3]) | SMILES
1 | 57 | 8.7 |  | Nc1ccccc1C1=NN(C(=O)c2ccccc2)CC1
2 | 2.68 | 2.31 |  | Nc1ccccc1C1=NN(C(=O)Cc2ccccc2)CC1
3 | 61.1 | 17 |  | Nc1ccc(Cl)cc1C1=NN(C(=O)c2ccccc2)CC1
4 | 18.2 | 34.6 |  | Nc1ccc(Cl)cc1C1=NN(C(=O)Cc2ccccc2)CC1
5 | 25.1 | 28.9 |  | COc1cc(N)c(C2=NN(C(=O)c3ccccc3)CC2)cc1OC
6 | 34.4 | 0.29 |  | CCCC(=O)N1CCC(c2cc(Cl)ccc2N)=N1
7 | 25.9 | 21.2 |  | COc1ccc(N)c(C2=NN(C(=O)CCc3ccccc3)CC2)c1
8 | 2.97 | 50.2 |  | Nc1cc(Cl)c(Cl)cc1C1=NN(C(=O)CCc2ccccc2)CC1
9 | 47.6 | 1.03 |  | CC(=O)N1CCC(c2cc(Cl)ccc2N)=N1
10 | 32.4 | 31.4 |  | Nc1ccc(Cl)cc1C1=NN(C(=O)CCc2ccccc2)CC1
11 | 0.62 | 36.1 |  | Nc1cc(Cl)c(Cl)cc1C1=NN(C(=O)c2ccccc2)CC1
12 | 21.6 | 49.2 |  | Nc1cc(Cl)c(Cl)cc1C1=NN(C(=O)Cc2ccccc2)CC1
13 | 46.1 | 13.7 |  | CCC(=O)N1CCC(c2cc(Cl)ccc2N)=N1
14 | 58.9 | 12.2 |  | COc1ccc(N)c(C2=NN(C(=O)c3ccccc3)CC2)c1
15 | 0.03 | 15 |  | COc1ccc(N)c(C2=NN(C(=O)Cc3ccccc3)CC2)c1
16 | 7.36 | 5.64 |  | Nc1ccccc1C1=NN(C(=O)CCc2ccccc2)CC1
17 | 70.2 | 18.9 |  | Nc1ccc(Cl)cc1C1=NN(C(=O)C2CC2)CC1

Further lines, the compound ahead of its results:

Row | SMILES | inhibition (Nitric oxide synthase 1 [1]) [%] | inhibition [2] [%] | pIC50 (Nitric oxide synthase 1 [3])
18 | COc1ccc(N)c(C2=NN(C(=O)C3CCCCC3)CC2)c1 | 62.2 | 13.2 | 
19 | CCCC(=O)N1CCC(c2ccccc2N)=N1 | 52.4 |  | 
20 | Nc1ccccc1C1=NN(C(=O)C2CC2)CC1 | 38.8 | 14.8 | 
21 | COc1ccc(N)c(C2=NN(C(=O)C3CC3)CC2)c1 | 62.2 | 19.9 | 
22 | COc1ccc(N)c(C2=NN(C(C)=O)CC2)c1 | 38 | 20.4 | 
23 | COc1cc(N)c(C2=NN(C(=O)CCc3ccccc3)CC2)cc1OC | 55.3 | 23.7 | 3.06
24 | COc1cc(N)c(C2=NN(C(=O)Cc3ccccc3)CC2)cc1OC | 35.1 | 21 | 
25 | Nc1cc(Cl)c(Cl)cc1C1=NN(C(=O)C2CC2)CC1 | 50.5 | 15.5 | 
26 | COc1cc(N)c(C2=NN(C(=O)Cc3ccccc3)CC2)c(OC)c1OC | 48.4 | 23.4 | 
27 | COc1cc(N)c(C2=NN(C(=O)C3CC3)CC2)cc1OC | 19.6 | 25.2 | 
28 | COc1ccc(N)c(C2=NN(C(=O)C3CCC3)CC2)c1 | 38.3 | 1.91 | 
29 | CC(=O)N1CCC(c2ccccc2N)=N1 | 33.7 | 7.73 | 
30 | CCC(=O)N1CCC(c2cc(OC)ccc2N)=N1 | 53.3 | 20.4 | 
31 | COc1ccc(N)c(C2=NN(C(=O)C3CCCC3)CC2)c1 | 49.9 | 1.85 | 
32 | COc1cc(N)c(C2=NN(C(=O)C3CC3)CC2)c(OC)c1OC | 0.05 | 30.1 | 
33 | CCCCC(=O)N1CCC(c2cc(OC)ccc2N)=N1 | 49.8 | 0.18 | 
34 | COc1cc(N)c(C2=NN(C(=O)c3ccccc3)CC2)c(OC)c1OC | 62.9 | 8.14 | 3.28
35 | CCC(=O)N1CCC(c2ccccc2N)=N1 | 36.5 | 6.88 | 
36 | CCCC(=O)N1CCC(c2cc(OC)ccc2N)=N1 | 34.7 | 13.1 | 
37 | COc1cc(N)c(C2=NN(C(=O)CCc3ccccc3)CC2)c(OC)c1OC | 82.5 | 18.3 | 3.40

Source: ChEMBL document CHEMBL2396629, “Synthesis and biological evaluation of 4,5-dihydro-1H-pyrazole derivatives as potential nNOS/iNOS selective inhibitors. Part 2: Influence of diverse substituents in both the phenyl moiety and the acyl group” (Bioorg Med Chem, 2013)
